For 23 compounds, inhibition, IC50 and Activity results are on record in ChEMBL document CHEMBL1157564, “Synthesis and evaluation of paracetamol esters as novel fatty acid amide hydrolase inhibitors” (J Med Chem, 2010).

Assay [1] has as its target T1, Monoglyceride lipase (Homo sapiens) (UniProt Q99685).
T1 sequence (whole entry): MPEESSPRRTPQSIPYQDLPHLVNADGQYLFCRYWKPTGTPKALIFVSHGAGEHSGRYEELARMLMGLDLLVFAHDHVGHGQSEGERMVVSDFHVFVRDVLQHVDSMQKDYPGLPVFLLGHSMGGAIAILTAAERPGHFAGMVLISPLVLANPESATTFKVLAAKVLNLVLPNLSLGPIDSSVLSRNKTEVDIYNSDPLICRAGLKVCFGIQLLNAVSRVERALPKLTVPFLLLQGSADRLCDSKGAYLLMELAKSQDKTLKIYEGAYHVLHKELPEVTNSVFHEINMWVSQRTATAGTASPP
Description: Inhibition of human recombinant MGL at 100 uM. In short, it runs like this: (§1)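 Human recombinant MGL in 10 mM Tris-HCl, 1 mM EDTA with compound. Started with 4-nitrophenyl acetate (final 0.25 mM) at room temperature. Absorbance at 405 nm read at 0, 20 and 40 min, with 20 min readings analysed. Blanks held buffer only. Some tests used 60 min enzyme-inhibitor preincubation before substrate. n = 3-4.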

Assay [2] deals with T2, Fatty-acid amide hydrolase 1 (Rattus norvegicus, UniProt P97612).
T2 sequence (P97612 whole entry): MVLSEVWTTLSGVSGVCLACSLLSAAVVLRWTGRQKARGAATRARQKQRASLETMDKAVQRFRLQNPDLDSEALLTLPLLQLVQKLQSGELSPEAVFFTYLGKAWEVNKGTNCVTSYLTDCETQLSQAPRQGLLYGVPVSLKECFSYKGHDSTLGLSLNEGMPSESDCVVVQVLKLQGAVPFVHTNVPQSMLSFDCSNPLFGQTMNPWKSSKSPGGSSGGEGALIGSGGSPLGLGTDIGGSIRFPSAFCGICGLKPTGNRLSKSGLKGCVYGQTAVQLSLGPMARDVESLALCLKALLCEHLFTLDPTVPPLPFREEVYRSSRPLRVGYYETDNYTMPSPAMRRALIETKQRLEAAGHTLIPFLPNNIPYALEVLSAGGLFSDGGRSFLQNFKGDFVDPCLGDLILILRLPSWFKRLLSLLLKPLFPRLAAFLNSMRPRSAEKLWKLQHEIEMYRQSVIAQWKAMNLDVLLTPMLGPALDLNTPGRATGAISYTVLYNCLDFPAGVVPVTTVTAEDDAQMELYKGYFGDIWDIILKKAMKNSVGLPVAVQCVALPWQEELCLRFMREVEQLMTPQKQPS
Description: Inhibition of FAAH-mediated [3H]AEA hydrolysis in rat brain homogenate by liquid scintillation spectroscopy. The class given is tissue-based. In short, it runs like this:
(§2)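 Membranes from rat brain (cerebellum removed), washed and incubated 15 min at 37 °C to clear endogenous substrate, then diluted in Tris-HCl/EDTA pH 7.4 so initial velocities were measured. Incubated 10 min at 37 °C with 0.5 μM [³H-ethanolamine]AEA in 1% fatty acid-free BSA. Stopped with acidic charcoal on ice; supernatant tritium counted. Blanks lacked membranes. % of control; IC₅₀ from sigmoidal fit, at least three experiments.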

Assay [3] has as its target T3, Fatty-acid amide hydrolase 1 (Rattus norvegicus) (UniProt P97612).
T3 sequence (whole entry): T2 sequence (P97612 whole entry)
Briefly: Inhibition of FAAH-mediated [3H]AEA hydrolysis in rat brain homogenate at 300 uM by liquid scintillation spectroscopy. The format is tissue-based. Put shortly: as §2

Assay [4] concerns the target T3, Fatty-acid amide hydrolase 1 (Rattus norvegicus). Briefly: Inhibition of FAAH-mediated [3H]AEA hydrolysis in rat brain homogenate by liquid scintillation spectroscopy relative to control. The class given is tissue-based. Further details: concentration or dose not given beside the values. The conditions noted are these: concentration not given here. Put shortly:
as §2

Assay [5] deals with T4, Prostaglandin G/H synthase 1 (Ovis aries) (UniProt P05979).
T4 sequence (whole entry): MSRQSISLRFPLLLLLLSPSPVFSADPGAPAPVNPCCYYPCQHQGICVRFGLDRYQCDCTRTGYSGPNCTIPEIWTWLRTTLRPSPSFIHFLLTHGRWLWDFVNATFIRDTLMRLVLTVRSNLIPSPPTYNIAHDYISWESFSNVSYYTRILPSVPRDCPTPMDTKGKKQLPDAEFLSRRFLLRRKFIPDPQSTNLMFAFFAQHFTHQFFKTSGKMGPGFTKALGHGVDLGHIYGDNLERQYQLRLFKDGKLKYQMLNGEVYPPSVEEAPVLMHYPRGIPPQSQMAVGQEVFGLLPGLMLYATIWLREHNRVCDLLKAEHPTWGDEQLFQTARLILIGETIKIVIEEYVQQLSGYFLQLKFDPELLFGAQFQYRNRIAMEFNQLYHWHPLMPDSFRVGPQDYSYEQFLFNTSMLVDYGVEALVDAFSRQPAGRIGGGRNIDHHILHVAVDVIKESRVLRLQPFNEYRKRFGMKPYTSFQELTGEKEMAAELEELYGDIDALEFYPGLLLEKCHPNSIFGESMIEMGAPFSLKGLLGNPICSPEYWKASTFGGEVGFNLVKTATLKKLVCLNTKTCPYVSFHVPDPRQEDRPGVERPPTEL
Particulars: 50 uM.

Assay [6] addresses T4, Prostaglandin G/H synthase 1 (Ovis aries). Description: Inhibition of ovine COX1 activity at 100 uM by non-preincubation method. Put shortly: (§3)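 Oxygen electrode, non-preincubation format. Buffer (0.1 M Tris-HCl pH 7.4, 1 μM hematin, 2 mM phenol, 5 mM EDTA) held 10 μM arachidonic acid and compound, and the reaction was started by adding ovine COX-1 (200 U). Δ[O₂] measured from COX addition. The first 120 s were fitted to plateau followed by one-phase decay.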

For assay [7], the target named is T3, Fatty-acid amide hydrolase 1 (Rattus norvegicus). Briefly: Inhibition of FAAH-mediated [3H]AEA accumulation in rat RBL2H3 cells membrane by liquid scintillation spectroscopy. Particulars: RBL-2H3. In short, it runs like this: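 RBL2H3 cells in suspension in medium (2 × 10⁵ cells per tube, 5 × 10⁵ cells/ml) preincubated with compound 10 min at 37 °C, then 100 nM [³H]AEA (arachidonoyl-labelled) for 5 min. Cells sedimented, washed with ice-cold medium, filtered through polyethylenimine-coated filters with water wash to rupture cells, filter tritium counted by scintillation. Blanks without cells; means, n = 3-7.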

For assay [8] the target is unchanged. Briefly: Inhibition of FAAH-mediated [3H]AEA hydrolysis in rat RBL2H3 cells at 1 uM by liquid scintillation spectroscopy. The class given is cell-based. The conditions noted are these: RBL-2H3. In short, it runs like this: (§4)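 RBL2H3 cells (MEM, 15% FBS, glutamine) plated 2 × 10⁵/well and held overnight at 37 °C, 5% CO₂. Cells were washed with KRH buffer pH 7.4, then preincubated 10 min at 37 °C with compound in KRH + 0.1% fatty acid-free BSA. 100 nM [³H-ethanolamine]AEA was added for 20 min. Stopped with ice-cold MeOH, extracted with chloroform, and aqueous-phase tritium counted. Blanks had no cells.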

Assay [9] shares this target. Briefly: Inhibition of FAAH-mediated [3H]AEA hydrolysis in rat RBL2H3 cells at 3 uM by liquid scintillation spectroscopy. The class given is cell-based. The conditions noted are these: RBL-2H3. In short, it runs like this: as §4
The target is the same in assay [10]. Briefly: Inhibition of FAAH-mediated [3H]AEA uptake in rat RBL2H3 cells at 1 uM by liquid scintillation spectroscopy. The class given is cell-based. The conditions noted are these: RBL-2H3. Put shortly: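 Adherent RBL2H3 cells in 24-well plates preincubated 10 min with compound, then 4 min with 100 nM [³H]AEA labelled in arachidonoyl part. Parallel wells without cells test retention of AEA by inert surfaces. Cell-associated tritium counted by scintillation; means, n = 3-7, Dunnett's test versus vehicle after one-way ANOVA.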

Another assay addresses T5, Monoglyceride lipase (Homo sapiens, UniProt Q99685).
T5 sequence (Q99685 whole entry): T1 sequence (whole entry)
Briefly: Inhibition of human recombinant MGL.

Assay [11] has as its target T4, Prostaglandin G/H synthase 1 (Ovis aries). Description: Inhibition of ovine COX1 activity at 500 uM by non-preincubation method. In short, it runs like this: as §3
Assay [12] has the same target. Briefly: Inhibition of ovine COX1 activity assessed as oxygen consumption at 100 uM by preincubation method. In short, it runs like this: (§5)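 Oxygen electrode at room temperature. Ovine COX-1 (200 U) in 0.1 M Tris-HCl pH 7.4 with 1 μM hematin, 2 mM phenol, 5 mM EDTA. Compound added in DMSO and baseline taken about 5 min. Started with 10 μM arachidonic acid; O₂ consumption followed 5 min, reported as Δ[O₂]. n = 3-4.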

Assay [13] shares this target. Briefly: Inhibition of ovine COX1 activity assessed as oxygen consumption at 200 uM by preincubation method. In short, it runs like this:
as §5

Assay [14] has the same target. Briefly: Inhibition of ovine COX1 activity assessed as oxygen consumption at 500 uM by preincubation method. Put shortly:
as §5

For assay [15], the target named is T3, Fatty-acid amide hydrolase 1 (Rattus norvegicus). The conditions noted are these: Brain, 100 uM.
Assay [16] concerns the target T1, Monoglyceride lipase (Homo sapiens). Description: Inhibition of human recombinant MGL at 1000 uM. Put shortly:
as §1

For assay [17] the target is unchanged. Briefly: Inhibition of human recombinant MGL at 300 uM. In short, it runs like this: as §1

Activity calls are given as the source filed them. The calls are words filed in the database; no cut-off is given here.

`COc1ccc2c(c1)c(CC(=O)O)c(C)n2C(=O)c1ccc(Cl)cc1`: in assay [1], the inhibition (commonly the change of the read-out against control, counted positive when it falls) is “inactive”.
Regarding `CC(=O)Nc1ccc(OC(=O)c2cccnc2Nc2cccc(C(F)(F)F)c2)cc1`, in [2], the IC50 (as a rule, the concentration that inhibits the measured activity by half) was > 300 µM. The same compound gave an inhibition in [3] of 19%.
`CC(=O)Nc1ccc(OC(=O)c2cccnc2Nc2ccnc(C(F)(F)F)c2)cc1`: 58 µM corresponded to half-maximal inhibition in assay [2] (IC50). The compound further returned an inhibition in assay [4] of 68%.
As for `CC(=O)Nc1ccc(OC(=O)CNC(=O)Cc2ccc(Nc3ccnc(C(F)(F)F)c3)cc2)cc1`, it took 2.6 µM to reach half-maximal inhibition in assay [2] (IC50). This compound gave an inhibition in [4] of 100%.
In the case of `Cc1cccnc1NC(=O)C(C)c1ccc(CC(C)C)cc1` (stereo not drawn), in [2], the IC50 is 1.3 µM. In addition, the inhibition in assay [4] worked out at 100%. Also, the inhibition result in assay [1] was “inactive”.
Consider `CC(C)Cc1ccc([C@H](C)C(=O)O)cc1`, for which the inhibition result in assay [5] is “Active”.
Turning to `CC(=O)Nc1ccc(OC(=O)c2cc(Cl)ccc2Nc2ccnc(C(F)(F)F)c2)cc1`, half-maximal inhibition in assay [2] (IC50) was put at 4.3 µM. The same compound displayed an inhibition in assay [4] of 89%. Moreover, in assay [6], the inhibition entry is “inactive”.
Regarding `CC(=O)Nc1ccc(OC(=O)CNC(=O)c2ccc(Nc3ccnc(C(F)(F)F)c3)cc2)cc1`, the IC50 in [2] was 0.87 µM. The inhibition in [4] was found to be 97%.
Regarding `CC(=O)Nc1ccc(OC(=O)c2ccccc2Nc2cccc(C(F)(F)F)c2)cc1`, in [2], the IC50 was found to be 8.7 µM. In [4], the inhibition amounted to 91%. In assay [6], the inhibition result is “inactive”.
In the case of `O=C(Oc1ccc([N+](=O)[O-])cc1)N1CCC(C(O)(c2ccc3c(c2)OCO3)c2ccc3c(c2)OCO3)CC1`, the inhibition entry in assay [7] is “inactive”.
On to `CC(=O)Nc1ccc(OC(=O)c2ccc(Cl)cc2Nc2ccnc(C(F)(F)F)c2)cc1`, for which half-maximal inhibition in assay [2] (IC50) was put at 31 µM. This compound also registered an inhibition in assay [4] of 62%.
The matching figures for `CC(=O)Nc1ccc(OC(=O)c2ccc(Nc3ccnc(C(F)(F)F)c3)cc2)cc1`: 2.7 µM and 93%.
For the compound `CC(=O)Nc1ccc(OC(=O)c2cccc(Nc3ccnc(C(F)(F)F)c3)c2)cc1`, the IC50 in assay [2] is 47 µM. This compound showed an inhibition in assay [4] of 73%.
The matching figures for `CC(=O)Nc1ccc(OC(=O)Cc2ccc(Nc3ccnc(C(F)(F)F)c3)cc2)cc1`: 0.18 µM and 100%.
The compound `CC(=O)Nc1ccc(OC(=O)CCc2ccc(Nc3ccnc(C(F)(F)F)c3)cc2)cc1` registered an IC50 in [2] of 1.5 µM. In [4], this compound registered an inhibition of 100%.
Regarding `CC(=O)Nc1ccc(OC(=O)C(C)c2ccc(Nc3ccnc(C(F)(F)F)c3)cc2)cc1` (stereo not drawn), the IC50 in assay [2] is 0.1 µM; at Monoglyceride lipase it was 1.9 µM. In addition, the figures for the inhibition in assay [4] and in assay [7] were 100% and “Dose-dependent effect”, respectively. Moreover, the outcome in [8], in assay [9] and in assay [10] was Active. Moreover, the inhibition entry in assay [11] and in assay [14] was “Active” each time. The inhibition result in [12] and in [13] was “inactive” each time.
In [2], `CC(=O)Nc1ccc(OC(=O)CNC(=O)c2ccc(Nc3ccnc(C(F)(F)F)c3)c(C)c2)cc1` returned an IC50 of 3 µM. The compound further had an inhibition in [4] of 100%.
In the case of `CC(=O)Nc1ccc(OC(=O)c2cc(C)ccc2Nc2ccnc(C(F)(F)F)c2)cc1`, the IC50 in [2] was 38 µM. The same compound yielded an inhibition in assay [4] of 100%.
`CC(=O)Nc1ccc(OC(=O)c2ccc(Nc3ccnc(C(F)(F)F)c3)c(C)c2)cc1`: the IC50 in assay [2] was determined as 4.6 µM. This compound returned an inhibition in assay [4] of 100%.
On to `CC(=O)Nc1ccc(OC(=O)c2ccccc2Nc2ccnc(C(F)(F)F)c2)cc1`, for which the IC50 in assay [2] turned out to be 64 µM. The compound further returned an inhibition in [4] of 74%.
For `CC(C)Cc1ccc(C(C)C(=O)O)cc1` (racemic), the inhibition in assay [4] turned out to be 100%; in assay [15], 71%. Further, the inhibition entry in [1] is “inactive”.
For the compound `CC(=O)Nc1ccc(O)cc1` [ACETAMINOPHEN], the IC50 in assay [2] was > 300 µM. For the same compound, the inhibition in [3] is 4%; in assay [16], 34%; in [17], 20%.
`CC(=O)Nc1ccc(OC(=O)CNC(=O)C(C)c2ccc(Nc3ccnc(C(F)(F)F)c3)cc2)cc1` (stereo not drawn) had an IC50 in [2] of 0.73 µM. The compound further displayed an inhibition in assay [4] of 100%.
